# Published values of several laboratories.
# Lines come from different studies, so protocols differ.
# Target: Acetylcholinesterase (ACHE, Homo sapiens, UniProt P22303)
# Observed: enzyme activity
# Mode: inhibitor
SMILES,test,setting,IC50 [nM]
C=CCn1c2cc(OC(=O)CCCCN3CCN(Cc4cccc(F)c4)CC3)ccc2c2ccnc(C)c21,Ellman,,106
CCOP(=S)(OCC)O/N=C(\C#N)c1ccccc1,,,22600
C#CCN(C)c1nc(NCCCCC2CCN(Cc3ccccc3)CC2)c(C#N)c(-c2ccccc2)c1C#N,Ellman,,25
Cc1cc(O)nc(O)n1,Ellman,,191
CN1CCN(CCCCOc2ccc3occc(=O)c3c2)CC1,Ellman,pH 7.4,6430
CC[n+]1c(-c2ccccc2)c2cc(N)ccc2c2ccc(N)cc21,Ellman,,22900
C[C@@H]1CCCN1CCCCOc1ccc2occc(=O)c2c1,Ellman,pH 7.4,8620
CNC(=O)Oc1cccc2ccccc12,Ellman,,2780
C#CCNc1nc(NCCCCC2CCN(Cc3ccccc3)CC2)c(C#N)cc1C#N,Ellman,,2.9
CC(=O)n1ccc(=O)[nH]c1=O,Ellman,,136
C=CCn1c2cc(OC(=O)CCCCN3CCN(Cc4ccccc4C(F)(F)F)CC3)ccc2c2ccnc(C)c21,Ellman,,48.4
CC(=O)O[C@H]1C[C@@H]2CC[C@@H]3[C@H](CC[C@@]4(C)[C@H]3C[C@H]([N+]3(C)CCCCC3)[C@@H]4OC(C)=O)[C@@]2(C)C[C@@H]1N1CCCCC1,,,16500
C=CCn1c2cc(OC(=O)CCCCCN3CCN(Cc4ccccc4)CC3)ccc2c2ccnc(C)c21,Ellman,,157
COc1cc(NS(C)(=O)=O)ccc1Nc1c2ccccc2nc2ccccc12,,,22500
C=CCn1c2cc(OC(=O)CCCCCCN3CCN(Cc4ccccc4)CC3)ccc2c2ccnc(C)c21,Ellman,,286
Cc1ccc(S(=O)(=O)n2cc(Br)c(=O)[nH]c2=O)cc1,Ellman,,88
C=CCn1c2cc(OC(=O)CCCCN3CCN(Cc4ccc(C(F)(F)F)cc4)CC3)ccc2c2ccnc(C)c21,Ellman,,122
C#CCN(C)c1nc(NCCCC2CCN(Cc3ccccc3)CC2)c(C#N)cc1C#N,Ellman,,26.3
C=CCn1c2cc(OC(=O)CCCN3CCN(Cc4ccccc4)CC3)ccc2c2ccnc(C)c21,Ellman,,49.7
COc1cc2c3cc1Oc1cc(ccc1O)C[C@@H]1c4c(cc(OC)c(O)c4Oc4ccc(cc4)C[C@@H]3N(C)CC2)CC[N+]1(C)C,Ellman,,57600
C=CCn1c2cc(OC(=O)CCCCN3CCN(Cc4ccc(F)cc4)CC3)ccc2c2ccnc(C)c21,Ellman,,89.4
COc1ncccc1-c1cnn2ccc(N3CCN(C(=O)OC(C)C)CC3)nc12,,,> 60000
